In ChEMBL document CHEMBL1157101, “A series of alpha-heterocyclic carboxaldehyde thiosemicarbazones inhibit topoisomerase IIalpha catalytic activity” (J Med Chem, 2010):
Activity calls are given as the source filed them. The rule behind the calls is not given here.

Legend:
[1] = molecular target: T1, DNA topoisomerase 2-alpha (Homo sapiens, UniProt P11388); assay: Inhibition of topoisomerase-2 alpha in human HT-29 cells assessed as reversal of etoposide-mediated DNA double strand break measured as phosphorylated histone2A level at 1 uM by immunostaining; assay type: cell-based
T1 sequence (P11388 whole entry): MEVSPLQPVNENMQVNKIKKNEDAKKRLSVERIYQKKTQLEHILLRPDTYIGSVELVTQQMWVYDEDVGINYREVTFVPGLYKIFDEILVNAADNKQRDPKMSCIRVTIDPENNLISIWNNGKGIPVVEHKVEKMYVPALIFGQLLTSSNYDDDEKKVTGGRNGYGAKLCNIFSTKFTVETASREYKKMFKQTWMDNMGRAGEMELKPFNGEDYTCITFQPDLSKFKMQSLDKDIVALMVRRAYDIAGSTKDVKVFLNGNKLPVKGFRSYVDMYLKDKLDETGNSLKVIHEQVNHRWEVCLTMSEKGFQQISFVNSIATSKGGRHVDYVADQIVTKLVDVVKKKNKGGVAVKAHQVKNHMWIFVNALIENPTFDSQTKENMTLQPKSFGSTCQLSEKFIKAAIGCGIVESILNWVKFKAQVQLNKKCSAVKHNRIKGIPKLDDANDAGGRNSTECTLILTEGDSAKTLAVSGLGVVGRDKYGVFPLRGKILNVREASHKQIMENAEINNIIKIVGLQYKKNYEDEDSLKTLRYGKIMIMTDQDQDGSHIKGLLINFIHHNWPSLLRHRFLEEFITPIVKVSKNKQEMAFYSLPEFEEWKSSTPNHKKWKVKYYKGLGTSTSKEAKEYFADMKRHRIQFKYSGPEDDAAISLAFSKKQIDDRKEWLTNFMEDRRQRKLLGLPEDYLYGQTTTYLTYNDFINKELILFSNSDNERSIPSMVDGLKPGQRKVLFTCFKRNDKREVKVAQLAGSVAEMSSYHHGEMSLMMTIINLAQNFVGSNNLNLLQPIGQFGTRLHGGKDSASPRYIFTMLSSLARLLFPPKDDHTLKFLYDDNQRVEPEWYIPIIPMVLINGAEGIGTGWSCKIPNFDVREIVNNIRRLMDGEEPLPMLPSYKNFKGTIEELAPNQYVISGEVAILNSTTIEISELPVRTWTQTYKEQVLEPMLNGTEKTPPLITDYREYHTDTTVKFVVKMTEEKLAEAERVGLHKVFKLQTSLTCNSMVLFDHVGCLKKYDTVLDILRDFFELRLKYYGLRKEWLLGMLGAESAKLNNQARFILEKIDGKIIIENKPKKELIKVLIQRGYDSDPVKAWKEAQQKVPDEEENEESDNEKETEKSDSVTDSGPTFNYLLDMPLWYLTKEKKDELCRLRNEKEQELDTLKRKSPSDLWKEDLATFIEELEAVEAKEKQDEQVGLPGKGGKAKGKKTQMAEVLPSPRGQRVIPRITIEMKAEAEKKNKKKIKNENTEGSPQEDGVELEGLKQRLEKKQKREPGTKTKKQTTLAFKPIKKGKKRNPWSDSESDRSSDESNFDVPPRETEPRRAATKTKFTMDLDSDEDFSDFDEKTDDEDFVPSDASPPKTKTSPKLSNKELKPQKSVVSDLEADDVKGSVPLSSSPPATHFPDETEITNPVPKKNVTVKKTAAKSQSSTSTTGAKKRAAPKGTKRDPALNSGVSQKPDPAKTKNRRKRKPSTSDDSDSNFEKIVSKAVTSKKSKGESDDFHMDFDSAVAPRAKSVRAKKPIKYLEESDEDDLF

MDA-MB-435 = assay: Antiproliferative activity against human MDA-MB-435 cells after 72 hrs by sulforhodamine B assay; assay type: functional, cell-based; conditions: MDA-MB-435, 72 h
Outline: (§1)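 Cells seeded and exposed in triplicate to graded compound concentrations for 72 h. Suspension cells read by MTT conversion to coloured product; adherent cells read by sulforhodamine B. IC50 (50% growth inhibition versus untreated control) derived by the Logit method.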

[2] = molecular target: T1, DNA topoisomerase 2-alpha; assay: Binding affinity to human topoisomerase 2 alpha ATPase domain in presence of ATP
Outline: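 Surface plasmon resonance. Human Topo IIα ATPase domain immobilised on CM5 chips after activation of surface carboxyl groups. Serial compound dilutions flowed over the chip and sensorgrams recorded. KD obtained by steady-state affinity fitting.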

HT-29 [3] = assay: Cell cycle arrest in nocodazole pretreated human HT-29 cells assessed as accumulation at M phase at 1 uM after 24 hrs; assay type: functional, cell-based
Outline: (§2)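 HT-29 cells stained with propidium iodide; cell-cycle distribution determined by flow cytometry.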

[4] = molecular target: T1, DNA topoisomerase 2-alpha; assay: Inhibition of topoisomerase-2 alpha in human HT-29 cells assessed as reversal of etoposide-mediated DNA double strand break measured as phosphorylated histone2A level at 100 uM by immunostaining; assay type: cell-based
MKN-28 = assay: Antiproliferative activity against human MKN28 cells after 72 hrs by sulforhodamine B assay; assay type: functional, cell-based; conditions: MKN-28, 72 h; outline: as §1
MCF7 = assay: Antiproliferative activity against human MCF7 cells after 72 hrs by sulforhodamine B assay; assay type: functional, cell-based; conditions: MCF7, 72 h
[5] = molecular target: T1, DNA topoisomerase 2-alpha; assay: Inhibition of topoisomerase 2-mediated displacement of ethidium bromide from DNA assessed as decrease in fluorescence
HCT-116 = assay: Antiproliferative activity against human HCT116 cells after 72 hrs by sulforhodamine B assay; assay type: functional, cell-based; conditions: HCT-116, 72 h; outline: as §1
HeLa = assay: Antiproliferative activity against human HeLa cells after 72 hrs by sulforhodamine B assay; assay type: functional, cell-based; outline: as §1
[6] = Antiproliferative activity against human MCF7/ADR cells after 72 hrs by sulforhodamine B assay; assay type: functional, cell-based; conditions: NCI/ADR-RES; outline: as §1
U-937 = assay: Antiproliferative activity against human U937 cells after 72 hrs by sulforhodamine B assay; assay type: functional, cell-based; conditions: U-937, 72 h; outline: as §1
[7] = molecular target: T1, DNA topoisomerase 2-alpha; assay: Inhibition of human topoisomerase 2alpha ATPase domain assessed as ATP hydrolysis
Outline: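 NADH-coupled ATPase assay at 37 °C in 100 μL. Contains 2 μg Topo IIα ATPase domain (or 18 nM Topo IIα), 0.2 μg pBR322, 1 mM ATP, 2 mM PEP, 0.16 mM NADH, 5 U pyruvate kinase and 8 U lactate dehydrogenase.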

CCRF S-180 = assay: Antitumor activity against mouse S180 cells transplanted in Kunming mouse assessed as inhibition of tumor growth at 50 mg/kg/day, ip for 7 days; assay type: functional; conditions: CCRF S-180, ip, 168 h, route intraperitoneal
Outline: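 Female Kunming mice, 7 weeks old, 18-22 g, inoculated sc in the right armpit with S-180 sarcoma. Dosing began the next day, ip daily for 7 days; normal saline given iv as control. Tumours excised and weighed after treatment. Inhibitory rate (%) = (mean control tumour weight − mean treated tumour weight)/mean control tumour weight × 100.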

HT-29 [8] = assay: Inhibition of DNA synthesis in human HT-29 cells measured up to 8 hrs by BrdU incorporation assay; assay type: functional, cell-based
Outline: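 HT-29 cells; DNA synthesis measured by BrdU incorporation with flow detection.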

MKN-45 = assay: Antiproliferative activity against human MKN45 cells after 72 hrs by sulforhodamine B assay; assay type: functional, cell-based; conditions: MKN-45, 72 h; outline: as §1
HT-29 [9] = assay: Antiproliferative activity against human HT-29 cells after 72 hrs by sulforhodamine B assay; assay type: functional, cell-based; conditions: HT-29, 72 h; outline: as §1
HT-29 [10] = assay: Cell cycle arrest in human HT-29 cells pretreated with aphidicolin for 1 hr assessed as accumulation at G1/S phase after 24 hrs by flow cytometry in presence of nocdazole; assay type: functional, cell-based; outline: as §2
[11] = molecular target: T1, DNA topoisomerase 2-alpha; assay: Inhibition of topoisomerase 2alpha assessed as antagonization of etoposide-mediated prestrand passage DNA cleavage in absence of ATP
[12] = molecular target: T1, DNA topoisomerase 2-alpha; assay: Inhibition of topoisomerase-2 alpha in human HT-29 cells assessed as reversal of etoposide-mediated DNA double strand break measured as phosphorylated histone2A level at 30 uM by immunostaining; assay type: cell-based
[13] = molecular target: T2, DNA topoisomerase 1 (Homo sapiens) (UniProt P11387); assay: Inhibition of topoisomerase 1-mediated unwinding of supercoiled DNA assessed as DNA intercalation
T2 sequence (whole entry): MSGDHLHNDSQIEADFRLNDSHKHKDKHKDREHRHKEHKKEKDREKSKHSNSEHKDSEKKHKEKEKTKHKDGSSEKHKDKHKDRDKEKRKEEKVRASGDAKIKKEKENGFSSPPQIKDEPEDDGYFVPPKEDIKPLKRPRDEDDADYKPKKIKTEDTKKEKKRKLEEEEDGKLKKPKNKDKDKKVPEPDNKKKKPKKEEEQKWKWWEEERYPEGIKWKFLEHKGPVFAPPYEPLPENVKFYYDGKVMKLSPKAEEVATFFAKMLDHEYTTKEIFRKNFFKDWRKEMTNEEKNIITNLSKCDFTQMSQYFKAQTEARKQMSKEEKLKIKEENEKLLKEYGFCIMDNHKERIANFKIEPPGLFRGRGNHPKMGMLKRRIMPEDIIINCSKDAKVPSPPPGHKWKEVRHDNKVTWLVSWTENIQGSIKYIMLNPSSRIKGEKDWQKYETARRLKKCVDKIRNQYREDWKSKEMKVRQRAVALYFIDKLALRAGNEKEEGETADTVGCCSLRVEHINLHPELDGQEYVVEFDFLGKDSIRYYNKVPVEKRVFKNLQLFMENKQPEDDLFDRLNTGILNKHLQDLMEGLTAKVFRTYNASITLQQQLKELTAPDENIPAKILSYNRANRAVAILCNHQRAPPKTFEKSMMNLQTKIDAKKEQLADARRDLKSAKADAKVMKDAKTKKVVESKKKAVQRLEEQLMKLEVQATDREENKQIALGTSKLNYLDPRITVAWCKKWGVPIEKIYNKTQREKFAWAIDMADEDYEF

K562 = assay: Antiproliferative activity against human K562 cells after 72 hrs by sulforhodamine B assay; assay type: functional, cell-based; conditions: K562, 72 h; outline: as §1
HL60/MX2 = assay: Cytotoxicity against human HL60/MX2 cells; assay type: functional, cell-based
MDA-MB-231 = assay: Antiproliferative activity against human MDA-MB-231 cells after 72 hrs by sulforhodamine B assay; assay type: functional, cell-based; conditions: MDA-MB-231, 72 h; outline: as §1
A-375 = assay: Antiproliferative activity against human A375 cells after 72 hrs by sulforhodamine B assay; assay type: functional, cell-based; conditions: A-375, 72 h; outline: as §1
[14] = molecular target: T1, DNA topoisomerase 2-alpha; assay: Inhibition of topoisomerase 2alpha-mediated displacement of Hoechst 33258 from DNA assessed as decrease in fluorescence; conditions: concentration not given here

In the case of CN(C)C(=S)N/N=C/c1ccc2ccccc2n1, the inhibition [1] is reported as “Active”, the IC50 (MDA-MB-435) is reported as 370 nM and the Activity [2] is reported as “inactive”. For the same molecule, the Activity (HT-29 [3]) was “Active”, the inhibition [4] was “Active” and the IC50 (MKN-28) was 170 nM. The IC50 (MCF7) was 340 nM, the inhibition [5] was “inactive” and the IC50 (HCT-116) was 220 nM. For the same molecule, the IC50 (HeLa) was 90 nM, the IC50 [6] was 200 nM and the IC50 (U-937) was 30 nM. The inhibition [7] was “Dose-dependent effect”, the inhibition in vivo at 50 mg/kg/day (CCRF S-180) was 76.7% and the inhibition (HT-29 [8]) was “Dose-dependent effect”. For the same molecule, the IC50 (MKN-45) was 830 nM, the IC50 (HT-29 [9]) was 20 nM and the Activity (HT-29 [10]) was “inactive”. For the same molecule, the inhibition [11] was “inactive”, the inhibition [12] was “Active” and the inhibition [13] was “inactive”. For the same molecule, the IC50 (K562) was 60 nM, the Activity (HL60/MX2) was “Active” and the IC50 (MDA-MB-231) was 20 nM. For the same molecule, the IC50 (A-375) was 20 nM and the inhibition [14] was 22%.
